The structures appear in SMILES notation. Bounds are passed on as bounds.

Holding throughout (type): functional
The test system of experiment [1] is Aspergillus fumigatus. In words: Antifungal activity against Aspergillus fumigatus ATCC 40640 after 72 hr by broth microdilution method. Conditions: ATCC 40640, 72 h. An outline of the steps:
(§1)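 Molds were grown 7 days on SDA at 25–28 °C, and conidia were harvested in sterile 0.85% NaCl. Conidia were counted by hemocytometer and adjusted to about 5 × 10^6 conidia/mL. Microdilution used Sabouraud broth in 96-well plates with compound at 2048 to 8 μg/mL and about 2.5 × 10^5 conidia/mL per well. Plates were incubated at 25–28 °C for 72 h, with readings confirmed at 7 days. Amphotericin B was the reference.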
For orientation: Dilution methods test growth across graded concentrations, often in twofold steps.

The subject of experiment [2] is Aspergillus flavus. In words: Antifungal activity against Aspergillus flavus LM 210 after 72 hr by broth microdilution method. Particulars: LM 210, 72 h. The essentials:
as §1

The subject of experiment [3] is Aspergillus fumigatus. In words: Antifungal activity against Aspergillus fumigatus IPP 210 after 72 hr by broth microdilution method. Conditions: IPP 210, 72 h. The essentials: as §1
The subject of experiment [4] is Aspergillus flavus. Briefly: Antifungal activity against Aspergillus flavus ATCC 16013 after 72 hr by broth microdilution method. Conditions: ATCC 16013, 72 h. The essentials: as §1
Experiment [5] deals with Aspergillus flavus. In words: Antifungal activity against Aspergillus flavus LM 26 after 72 hr by broth microdilution method. Particulars: LM 26, 72 h. An outline of the steps:
as §1

In experiment [6] the test system is Aspergillus fumigatus. Briefly: Antifungal activity against Aspergillus fumigatus ATCC 46913 after 72 hr by broth microdilution method. Conditions: ATCC 46913, 72 h. An outline of the steps: as §1
The test system of experiment [7] is Aspergillus fumigatus. In words: Antifungal activity against Aspergillus fumigatus ATCC 16913 after 72 hr by broth microdilution method. Conditions: for MIC: Aspergillus fumigatus, ATCC 16913, 72 h. The essentials:
as §1

Experiment [8] concerns Aspergillus flavus. Briefly: Antifungal activity against Aspergillus flavus LM 247 after 72 hr by broth microdilution method. Particulars: LM 247, 72 h. The essentials:
as §1

`O=c1oc2ccccc2c(O)c1Cc1c(O)c2ccccc2oc1=O` [DICUMAROL]: the MIC in the experiment on Aspergillus fumigatus [1], in the experiment with Aspergillus flavus [2], against Aspergillus fumigatus [3], in the experiment with Aspergillus flavus [4], in the experiment with Aspergillus flavus [5] and against Aspergillus fumigatus [6] was ≥ 2050 µg/mL throughout. In addition, the MIC in the experiment with Aspergillus fumigatus [7] and against Aspergillus flavus [8] was ≥ 2050 µg/mL throughout. In the experiment with Aspergillus fumigatus [7], the “log(1/MIC)” value was determined as 2.21.

In the case of `O=c1ccc2ccc(O)cc2o1` [UMBELLIFERONE], the MIC against Aspergillus fumigatus [1], against Aspergillus flavus [2], against Aspergillus fumigatus [3], with Aspergillus flavus [4], with Aspergillus flavus [5] and against Aspergillus fumigatus [6] was ≥ 2050 µg/mL each time. The MIC in the experiment with Aspergillus fumigatus [7] and in the experiment on Aspergillus flavus [8] was ≥ 2050 µg/mL throughout. For the same compound, the “log(1/MIC)” value with Aspergillus fumigatus [7] was 1.89.

The MIC is the lowest concentration that inhibits growth of the organism.

The values above are taken from ChEMBL document CHEMBL3045066, “Synthesis, structure-activity relationships (SAR) and in silico studies of coumarin derivatives with antifungal activity” (2013).
